The source of these data is ChEMBL document CHEMBL3124817, “Design and synthesis of thiazole derivatives as potent FabH inhibitors with antibacterial activity” (Eur J Med Chem, 2014).

A short description of data set [1]: Cytotoxicity against human macrophages after 24 hrs by MTT assay. It counts as cell-based, Macrophage. In a few lines: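 Human macrophages in DMEM with 10% FBS and antimycotic, 1.8×10^4 cells/well. Compounds at 160, 40, 10, 2.5, 0.25 μg/mL in 10% DMSO, 24 h at 37 °C under 5% CO₂. Then MTT for 4 h, formazan dissolved in DMSO, absorbance difference 570/630 nm as viability. CC50 by curve fitting; untreated cells as negative control.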
In general terms: Formazan colour is commonly taken as a measure of viable cells.

Data set [2] in a line: Inhibition of Escherichia coli N-terminal His-tagged FabH expressed in Escherichia coli BL21(DE3) using holo-acyl carrier protein as substrate preincubated for 1 min followed by acetyl-CoA addition measured after 25 mins by liquid scintillation counting analysis. In a few lines: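 His-tagged FabH purified by Ni–NTA. Reaction: 1 nM FabH, […], 20 mM sodium phosphate pH 7.0, 0.5 mM DTT, 0.25 mM MgCl₂, 1 min preincubation. Started with 25 μM acetyl-CoA plus 0.75 μCi [³H]acetyl-CoA for 25 min. Stopped with cold TCA, protein pellet counted by liquid scintillation. Inhibitors from DMSO stock, final DMSO ≤2%; IC50 determined.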

In data set [3] the test system is Escherichia coli. The data set can be described thus: Antibacterial activity against Escherichia coli ATCC 35218 after 24 hrs by MTT assay. It counts as functional. As to conditions: ATCC 35218, 24 h. In a few lines:
(§1)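 Broth microdilution in sterile liquid MH medium; compounds from 1 mg/mL DMSO stock, serially diluted. Inoculum about 10^5 cfu/mL, 37 °C for 24 h. MIC read visually, then MTT (2 mg/mL in PBS pH 7.4) added for 4–5 h at room temperature. Dye extracted with acidified isopropanol for 12 h, OD at 550 nm.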

Data set [4] deals with Pseudomonas aeruginosa. The data set can be described thus: Antibacterial activity against Pseudomonas aeruginosa ATCC 13525 after 24 hrs by MTT assay. Particulars: ATCC 13525, 24 h. It counts as functional. In a few lines: as §1
In data set [5] the test system is Bacillus spizizenii. The experiment in a line: Antibacterial activity against Bacillus subtilis ATCC 6633 after 24 hrs by MTT assay. It counts as functional. As to conditions: ATCC 6633, 24 h. The gist of the method:
as §1

In data set [6] the test system is Staphylococcus aureus. The experiment in a line: Antibacterial activity against Staphylococcus aureus ATCC 6538 after 24 hrs by MTT assay. It counts as functional. As to conditions: ATCC 6538, 24 h. In a few lines: as §1

Converted amounts (≈) assume the structure as drawn. A value given as a limit tells only on which side of the number the result lay.

Usually CC50 stands for the concentration that lowers cell viability or growth by half. Low readings indicate harm at low concentration, high ones better tolerance by the cells. As usually defined, the IC50 is the concentration that inhibits the measured activity by half. Read a low IC50 as greater potency. The pIC50 is the negative decadic logarithm of the IC50, by convention in mol/L. The low end stands for a high IC50, the high end for a low IC50. As for `O=C(Cc1cccc(Cl)c1)Nc1nc(-c2ccccc2)cs1`, half-maximal cytotoxicity in data set [1] (CC50 at 24 h) was put at 264 µM. In data set [2], this compound came in with an IC50 of 12.3 µM and a pIC50 of 4.91.

Broadly, the MIC is the lowest concentration found to suppress growth. High values mean weaker potency, low ones greater potency. Consider `O=C(Cc1cccc(Br)c1)Nc1nc(-c2ccc(Br)cc2)cs1`, for which the CC50 at 24 h in data set [1] was 220 µM. In addition, in data set [2], the IC50 was 5.8 µM. The same compound had a negative logarithm of the IC50 (pIC50) in data set [2] of 5.01. Further, the MIC in data set [3] came to 1.56 µg/mL (≈ 3.45 µM); in data set [4], 3.13 µg/mL (≈ 6.92 µM); in data set [5] it was 1.56 µg/mL (≈ 3.45 µM).

Turning to `CCOc1cccc(CC(=O)Nc2nc(-c3ccc(Br)cc3)cs2)c1`, the minimal inhibitory concentration (MIC) in data set [6] is over 100 µg/mL; in data set [3] it was 50 µg/mL (≈ 120 µM); in data set [4] it was 25 µg/mL (≈ 59.9 µM); in data set [5], 50 µg/mL (≈ 120 µM).

`O=C(Cc1cccc(Br)c1)Nc1nc(-c2ccccc2)cs1` came in with a cytotoxic concentration (CC50) at 24 h in data set [1] of 257 µM. In data set [2], the IC50 was found to be 26.9 µM and the pIC50 came to 4.57.

Consider `COc1cccc(CC(=O)Nc2nc(-c3ccc(Br)cc3)cs2)c1`, for which the CC50 at 24 h in data set [1] amounted to 192 µM. For the same compound, the minimum inhibitory concentration (MIC) in data set [6] was found to be 3.13 µg/mL (≈ 7.76 µM); in data set [3] it was 12.5 µg/mL (≈ 31 µM); in data set [4] it was 3.13 µg/mL (≈ 7.76 µM); in data set [5] it was 6.25 µg/mL (≈ 15.5 µM). In data set [2], this compound showed an IC50 of 6.6 µM. Further, the pIC50 in data set [2] was determined as 5.25.

Take `CCOc1cccc(CC(=O)Nc2nc(-c3ccccc3)cs2)c1`: the MIC in data set [6] is over 100 µg/mL; in data set [3], 50 µg/mL (≈ 148 µM); in data set [4], 50 µg/mL (≈ 148 µM); in data set [5] it was over 100 µg/mL.

With `O=C(Nc1nc(-c2ccccc2)cs1)c1ccccc1`, in data set [2], the IC50 was over 100 µM.

The compound `O=C(Cc1ccc(Br)cc1)Nc1nc(-c2ccc(Br)cc2)cs1` displayed a CC50 at 24 h in data set [1] of 315 µM. Besides, in data set [2], the IC50 is 48.1 µM and the pIC50 was 4.32.

`O=C(Nc1nc(-c2ccc(Br)cc2)cs1)c1ccccc1`: the IC50 in data set [2] is over 100 µM.

The compound `O=C(Cc1ccc(F)cc1)Nc1nc(-c2ccc(Br)cc2)cs1` returned a 50% cytotoxic concentration (CC50) at 24 h in data set [1] of 264 µM. Also, in data set [2], the IC50 worked out at 29.3 µM and the pIC50 stood at 4.53.

`CC1(C)S[C@@H]2[C@H](NC(=O)Cc3ccccc3)C(=O)N2[C@H]1C(=O)O` [PENICILLIN G] came in with a CC50 at 24 h in data set [1] of 229 µM. Moreover, the IC50 in data set [2] was determined as 4.9 µM.

`O=C(Cc1cccc(Cl)c1)Nc1nc(-c2ccc(Br)cc2)cs1`: in data set [1], the CC50 at 24 h was 194 µM. Also, in data set [2], the midpoint of inhibition, the IC50, lay at 9.3 µM. Moreover, the pIC50 in data set [2] came to 5.27. Besides, the MIC in data set [3] came to 6.25 µg/mL (≈ 15.3 µM); in data set [4], 12.5 µg/mL (≈ 30.7 µM).

`O=C(Cc1ccc(Cl)cc1)Nc1nc(-c2ccc(Br)cc2)cs1` came in with a cytotoxic concentration (CC50) at 24 h in data set [1] of 286 µM. In addition, in data set [2], it took 34.7 µM to reach half-maximal inhibition (IC50) and the pIC50 was 4.46.

In data set [1], `O=C(Cc1ccc(F)cc1)Nc1nc(-c2ccccc2)cs1` returned a CC50 at 24 h of 318 µM. In addition, in data set [2], the midpoint of inhibition, the IC50, lay at 38.4 µM and the pIC50 is reported as 4.42.

Take `COc1cccc(CC(=O)Nc2nc(-c3ccccc3)cs2)c1`: the minimal inhibitory concentration (MIC) in data set [4] amounted to 25 µg/mL (≈ 77.1 µM).

In data set [1], `O=C(Cc1ccc(Cl)cc1)Nc1nc(-c2ccccc2)cs1` had a CC50 at 24 h of 357 µM. For the same compound, in data set [2], half-maximal inhibition (IC50) was put at 41.8 µM and the negative logarithm of the IC50 (pIC50) came to 4.38.
